Jurkat NFkB inh: inhibitors of the PMA/ionomycin-induced NF-kB reporter in Jurkat cells; PMA/ionomycin-induced NF-kB luciferase reporter, luminescence; inhibition, % at 4 µM; 0.53% of 330,000 active; in the data active = inhibition above about 50%
T cruzi repl: blocks replication of Trypanosoma cruzi; T. cruzi beta-gal in NIH3T3, luminescence, 90 h; inhibition, % (no concentration beside the values); 1.4% of 300,000 active;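 active = mean inhibition across valid replicates above about 55%, limit read from the data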;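 note: signal also drops with host cell toxicity which is not excluded here; 0% = plate median of DMSO wells and 100% = zero luminescence signal; higher percent means less beta-gal luminescence so fewer parasites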
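System: mouse NIH/3T3 fibroblasts infected with β-gal-expressing T. cruzi Tulahuen C4 / Input: NIH/3T3 cells, 5,000 per well / Buffer or medium: Low-serum DMEM with 2% FBS / Probe or stimulus: 5000 reporter trypomastigotes per well / Schedule: ≥90 h infection period, 3 h prior cell attachment / Measured by: GalScreen luminescence, 60 min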
697 NFkB inh: lowers PMA/ionomycin-induced NF-kB signal in 697 B cells. 697 B-cell NF-kB luciferase reporter, 16 h. inhibition, % at 4 µM. 0.33% of 330,000 active. AID 435022; in the data active = inhibition above about 35%
HSF1 activator: increases HSF-1 driven luciferase reporter signal; NIH3T3-HGL HSF-1 luciferase reporter, MG132, 8 h; 100% = twice DMSO control signal; activation, % at 9 µM; 1.7% of 300,000 active; AID 504408;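 active = mean replicate activation of at least 50% with a set share of replicates each reaching 50%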;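 note: 0% = median of the neutral control wells and 100% = twice that signal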
HSF1 inh: HSF1 inhibition; NIH3T3-HGL HSE-luciferase, MG132-induced, luminescence 8 h; stronger effect = lower value; activity change, negative = inhibition, % at 7.5 µM (by protocol); 0.77% of 300,000 active; AID 2098;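 active = more than half of replicate wells show activity change below -50%, luminescence cut by over half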;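 note: luciferase reports HSF-1 transcriptional activity via heat shock element; 0% = median of DMSO wells and -100% = zero luminescence signal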
GPR7 antag: antagonists of human GPR7 (neuropeptides B/W receptor 1); GPR7-expressing cells, fluorescence antagonist assay; inhibition, % at 4.4 µM; 1.1% of 290,000 active; in the data active = inhibition above about 16%, passing the limit was not always enough;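 note: cells stimulated with the agonist NPW; 0% = agonist with vehicle and 100% = vehicle without agonist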
Target sequence (P48145 whole entry, looked up): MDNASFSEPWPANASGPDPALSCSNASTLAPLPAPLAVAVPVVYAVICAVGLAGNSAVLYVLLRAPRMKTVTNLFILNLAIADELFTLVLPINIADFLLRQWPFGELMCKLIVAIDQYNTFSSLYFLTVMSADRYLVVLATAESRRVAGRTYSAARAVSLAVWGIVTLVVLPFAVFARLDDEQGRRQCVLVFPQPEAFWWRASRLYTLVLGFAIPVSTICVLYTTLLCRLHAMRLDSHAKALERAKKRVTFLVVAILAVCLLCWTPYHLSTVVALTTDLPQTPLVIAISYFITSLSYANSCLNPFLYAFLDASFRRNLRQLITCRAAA
* hit, by the source's call; . = not tested or not shown. Hits are enriched below; roughly 4.8% of the tested compounds scored in any of these assays.

SMILES | Jurkat NFkB inh | T cruzi repl | 697 NFkB inh | HSF1 activator | HSF1 inh | GPR7 antag
COc1ccc(/C(N)=N/OC(=O)CCCN2C(=O)c3ccccc3C2=O)cc1OC | 18 | -3 | -5 | 5 | 0 | 4
CC(C)(C)NC(=O)C(=O)NN=C1CCCCCCCCCCC1 | 4 | -7 | 4 | 9 | 2 | -12
CC(=O)N(Cc1cccnc1)c1cccc(-c2nc3ccccc3s2)c1 | -6 | 59* | -23 | -6 | -1 | 0
COc1ccc(-n2nc(C)c3sc(C)nc3c2=O)cc1 | 15 | 5 | -13 | -11 | -2 | -1
CCOC(=O)Cc1csc(NC(=O)c2c(O)c3ccccc3n(CC(C)C)c2=O)n1 | 8 | -18 | 21 | 56* | 14 | 11
O=c1c(Cl)c(Cl)cnn1Cc1ccc(F)cc1 | 2 | -18 | -10 | 29 | 24 | 4
Cc1nc(N2CCN(C)CC2)c2sc(=S)n(-c3ccccc3)c2n1 | -5 | 36 | -4 | 13 | 7 | 0
CCOc1ccc(C(=O)NCC(=O)N2CCC3CCCCC3C2)cc1OCC (stereo not drawn) | 9 | 5 | 10 | 13 | -6 | 4
O=C(N/N=C/c1ccc([N+](=O)[O-])s1)c1ccncc1 | 26 | 56* | 1 | 61* | 50 | 3
Nc1nc(SCC(=O)Nc2ccc([N+](=O)[O-])cc2Br)n[nH]1 | -2 | 1 | 6 | 58* | 20 | 0
Cc1ccc(NC(=O)c2ccccn2)c(Br)c1 | -140 | -8 | -180 | 58* | 30 | -10
CN1/C(=C/C(=S)NC(=O)C2(C)CC2(Cl)Cl)C(C)(C)c2ccccc21 (stereo not drawn) | 4 | 55* | -29 | -16 | -3 | -16
CCC(=O)N1CCc2cc(S(=O)(=O)N3CCCCCC3)ccc21 | 3 | -25 | -30 | -35 | -14 | 0
COc1ccc(N=c2cc(-c3ccc(OC)cc3)oc3ccccc23)cc1 | 7 | 40 | -59 | -7 | -6 | 4
O=C(c1ccco1)c1cn(CC(=O)N2CCCCCC2)c2ccccc12 | -13 | 4 | 4 | -5 | 8 | -2
CN(C)S(=O)(=O)N1CCN(CC(O)COc2ccc3cc(Br)ccc3c2)CC1 (stereo not drawn) | 1 | 18 | -11 | -9 | -3 | 8
CCOC(=O)c1c(NC(=O)CN2C(=O)NC3(CCCCC3C)C2=O)sc(C)c1CC (stereo not drawn) | 2 | 66* | -23 | 1 | 12 | .
Cc1cccc(NC(=O)COC(=O)c2ccc(C)c(S(=O)(=O)N3CCCCC3)c2)c1 | -7 | . | 12 | . | . | .
COc1ccc(OC)c(CNc2ccc3c(c2)CCC3)c1 | -32 | 70* | -61 | -41 | -26 | -4
Cc1ccc(CNC(=O)CSc2nc3[nH]ncc3c(=O)[nH]2)cc1 | 13 | -10 | -14 | 15 | -1 | -4
Cc1sc2nc(CSc3cccc(C(F)(F)F)c3)[nH]c(=O)c2c1C | 8 | 8 | -92 | 82* | 33 | -9
O=C(N/N=C/c1ccc([N+](=O)[O-])s1)c1cccc(Br)c1 | 10 | 93* | 0 | 33 | 1 | 1
CCN(CC(=O)Nc1cccc(S(=O)(=O)N(C)c2ccccc2)c1)Cc1ccccc1 | -6 | . | -15 | . | . | .
COC(=O)c1ccc(NC(=O)Nc2ccccc2F)cc1 | -122 | -18 | -53 | 70* | 35 | 9
CCC(C)c1ccc(OCc2ccc(C(=O)O)o2)cc1 (stereo not drawn) | 34 | -15 | -114 | -61 | -53* | -7
SMILES | Jurkat NFkB inh | T cruzi repl | 697 NFkB inh | HSF1 activator | HSF1 inh | GPR7 antag
OC(CNCCc1ccc(Cl)cc1)COc1ccc2ccccc2c1 (stereo not drawn) | . | . | . | . | . | 12
Cc1cccc(NC(=O)CCc2c(C)nn(-c3ccc(N4CCCCC4)nn3)c2C)c1 | -54 | 4 | -11 | 64* | 32 | -2
CCN1CCN(c2ccc(S(=O)(=O)N3CCCCC3)cc2NC(=O)COc2ccccc2)CC1 | -16 | 58* | -21 | 9 | -1 | .
COc1cc(/C=C(\C#N)c2nc3ccccc3[nH]2)cc(OC)c1O | . | -2 | . | 38 | 10 | 3
C=CCC(O)(CC=C)CNC(=O)C1CCC(=O)N(CCCc2ccccc2)C1 (stereo not drawn) | -3 | -2 | 10 | -7 | 1 | -4
Cn1nc(-c2ccc(N3CCCCC3)c(NC(=O)c3ccco3)c2)c2ccccc2c1=O | 12 | 66* | 28 | -7 | -8 | -18
